The values that follow come from ChEMBL document CHEMBL1139362, “Discovery of human macrophage migration inhibitory factor (MIF)-CD74 antagonists via virtual screening” (J Med Chem, 2009).

Activity calls are given as the source filed them. The rule behind the calls is not given here.

The target of experiment [1] is T1, MIF/CD74 (Macrophage migration inhibitory factor and HLA-DR antigens-associated invariant chain) (Homo sapiens) (UniProt P14174+P04233). Nature of the experiment: (§1) Inhibition of human MIF-CD74 binding. In kind it is protein assay. The essentials: (§2)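 Compounds pre-incubated 30 min at room temperature with biotinylated recombinant human MIF (2 ng/µl), then added to wells overnight at 4 °C. Bound MIF detected with streptavidin-alkaline phosphatase and p-nitrophenyl phosphate, A405 expressed as percent of MIF-alone wells. 10–12 concentrations spanning ~500-fold; at least three independent assays.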

The target of experiment [2] is T2, MIF/CD74 (Macrophage migration inhibitory factor and HLA-DR antigens-associated invariant chain) (Homo sapiens, UniProt P04233+P14174).
T2 sequence (P14174 whole entry): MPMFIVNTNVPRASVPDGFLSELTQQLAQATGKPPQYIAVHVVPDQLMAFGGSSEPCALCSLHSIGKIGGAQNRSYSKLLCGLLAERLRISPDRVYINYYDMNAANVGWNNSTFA
T2 sequence (P04233 whole entry): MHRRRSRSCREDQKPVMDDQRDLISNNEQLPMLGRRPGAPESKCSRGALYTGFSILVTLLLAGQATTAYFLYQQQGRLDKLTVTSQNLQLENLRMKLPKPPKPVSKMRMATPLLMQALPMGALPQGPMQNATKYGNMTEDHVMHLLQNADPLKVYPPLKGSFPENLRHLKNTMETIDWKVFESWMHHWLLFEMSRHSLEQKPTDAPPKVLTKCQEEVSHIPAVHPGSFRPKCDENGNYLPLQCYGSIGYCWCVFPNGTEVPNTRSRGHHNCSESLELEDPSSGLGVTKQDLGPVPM
The description is as §1. Type of experiment: protein assay. The essentials: as §2

Experiment [3] has as its target T3, Macrophage migration inhibitory factor (Homo sapiens) (UniProt P14174).
T3 sequence (whole entry): T2 sequence (P14174 whole entry)
Put plainly: Inhibition of human recombinant MIF tautomerase at 10 uM. Details: scale not given: the % may be the effect or the level left.

Experiment [4] has as its target T3, Macrophage migration inhibitory factor (Homo sapiens). Nature of the experiment: (§3) Inhibition of human recombinant MIF tautomerase.
Experiment [5] deals with T1, MIF/CD74 (Macrophage migration inhibitory factor and HLA-DR antigens-associated invariant chain) (Homo sapiens). Put plainly: Inhibition of human MIF-CD74 binding at 10 uM. Type of experiment: protein assay. The arrangement: scale not given: the % may be the effect or the level left.
Experiment [6] deals with T4, Macrophage migration inhibitory factor (Homo sapiens, UniProt P14174).
T4 sequence (P14174 whole entry): T2 sequence (P14174 whole entry)
The experiment is described as §3.

Turning to `O=c1c2ccc(F)cc2sn1-c1ccc(Cl)cc1`, the result in experiment [1] was inactive.

Usually IC50 stands for the midpoint of a concentration-inhibition curve. Compound `Oc1ccc2c(c1)oc1ccccc12` returned a half-maximal inhibitory concentration (IC50) in experiment [2] of 900 µM. Further, the Activity in experiment [3] is 38%.

As for `CCOc1cc(/C=C2\Oc3cc(O)ccc3C2=O)ccc1O`, in experiment [1], the result was inactive.

In experiment [2], `O=C(c1cc2ccccc2o1)N1CCc2ccccc21` gave an IC50 of 4 µM.

In the case of `N#C/C(=C\c1ccc(-c2ccccc2)cc1)c1ccccn1`, the outcome in experiment [1] was inactive.

Take `Ic1cc(-c2ccccc2)ncn1`: in experiment [1], the result was inactive.

In the case of `COC(=O)C[C@H]1CC(c2ccc(O)cc2)=NO1` (racemic), in experiment [4], the outcome was inactive. In addition, in experiment [5], the Activity worked out at 40%.

`CC(OC(=O)c1ccc(-c2ccc(O)cc2)cc1)C(=O)NCc1ccccc1` (stereo not given): the outcome in experiment [1] was inactive.

In turn, `O=C(O)c1cc(-n2cnnn2)ccc1O` yielded an IC50 in experiment [2] of 550 µM. Also, the result in experiment [4] was inactive.

Consider `O=C(O)c1cccc(-n2ccnc2)c1`, for which the result in experiment [1] was inactive.

For `O=C(O)c1cc(-n2cnnc2)ccc1Cl`, the IC50 in experiment [2] stood at 250 µM. Moreover, the outcome in experiment [4] was inactive.

Consider `Oc1csc(Cc2nc(-c3ccc(-c4ccccc4)cc3)cs2)n1`, for which the IC50 in experiment [2] is 65 µM; in experiment [6] it was 300 µM.

For `O=C(O)COc1ccc2occ(C(=O)c3ccccc3)c2c1`, the values for the IC50 in experiment [2] and in experiment [6] were 1500 µM and 980 µM, respectively.

For the compound `OCc1nc2ccccc2n1Cc1ccc2ccccc2c1`, the outcome in experiment [1] was inactive.

As for `Oc1ccc(/C=C/c2ccc3cccc(O)c3n2)cc1`, in experiment [2], the IC50 is 8 µM. Further, the Activity in experiment [3] was found to be 40%.

In the case of `Cc1ccc(-n2cnc3ccccc3c2=O)cc1Cl`, the result in experiment [1] was inactive.

With `O=c1oc2c(O)c(O)ccc2cc1-c1nc2ccccc2s1`, the outcome in experiment [1] was inactive.

Consider `Oc1c(C(Nc2cccc(F)c2)c2ccccn2)ccc2cccnc12` (stereo not given), for which the half-inhibitory concentration (IC50) in experiment [2] came to 2.5 µM; in experiment [6], 530 µM.

As to `O=C(O)c1cccc(-c2cc[nH]n2)c1`, in experiment [2], the IC50 is 15 µM. In addition, the Activity in experiment [3] was 30%.

In the case of `Cc1cc(C)c2ccc(C3=C(O)c4ccccc4C3=O)nc2c1O`, in experiment [1], the outcome was inactive.

For the compound `O=C(Nc1cccc2ccccc12)C(=O)c1c[nH]c2ccccc12`, the outcome in experiment [1] was inactive.

For the compound `O=c1[nH]nc(-c2cccs2)cc1Cc1ccc(Cl)c(Cl)c1`, the half-inhibitory concentration (IC50) in experiment [2] came out at 250 µM; in experiment [6] it was 430 µM.

On to `CC(=O)Nc1cccc2ccc(-c3cnc4ccccc4c3)nc12`, for which the result in experiment [1] was inactive.

On to `CC(C)(C)OC(=O)C[C@H]1CC(c2ccc(O)c(F)c2)=NO1` (racemic), for which the IC50 in experiment [6] is 0.55 µM.

Regarding `CC(=O)Oc1ccc2nc(-c3cc4ccccc4o3)oc(=O)c2c1`, the IC50 in experiment [2] amounted to 2.5 µM.
